Experimental data reported in ChEMBL document CHEMBL1149822, “Synthesis, antimicrobial and anti-inflammatory activities of some 1,2,4-triazolo[3,4-b][1,3,4]thiadiazoles and 1,2,4-triazolo[3,4-b][1,3,4]thiadiazines bearing trichlorophenyl moiety” (2008).
≈ marks a conversion by molar mass, not a printed value.

What was measured:
[1] = test system: Escherichia coli; assay: Antibacterial activity against Escherichia coli ATTC 25922 after 16 to 18 hrs by serial plate dilution method; type: functional; details: ATCC25922
Outline: (§1)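 Serial dilutions were made in Mueller-Hinton broth in tubes, adjusted to […] with phosphate buffer, and inoculated with a standardized bacterial suspension. Tubes were incubated at 37 °C for 16–18 h. MIC was taken as the lowest concentration with no visible growth.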

[2] = test system: Escherichia coli; assay: Antibacterial activity against Escherichia coli ATTC 25922 at 12 ug/ml after 3 to 4 days; type: functional; details: ATCC25922, read-out: IZ
Outline: (§2)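 Agar well diffusion. Plates were seeded with a bacterial suspension, the excess was decanted and plates were dried at 37 °C for 1 h. Wells were punched and compounds in DMSO were added, with DMSO wells as control. Plates were run in triplicate at 37 °C for 3–4 days and zones of inhibition were scored.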

[3] = test system: Klebsiella pneumoniae; assay: Antibacterial activity against Klebsiella pneumoniae after 16 to 18 hrs by serial plate dilution method; type: functional; outline: as §1
[4] = test system: Klebsiella pneumoniae; assay: Antibacterial activity against Klebsiella pneumoniae at 25 ug/ml after 3 to 4 days; type: functional; details: read-out: IZ; outline: as §2
[5] = test system: Pseudomonas aeruginosa; assay: Antibacterial activity against Pseudomonas aeruginosa ATTC 27853 after 16 to 18 hrs by serial plate dilution method; type: functional; details: ATCC27853; outline: as §1
[6] = test system: Staphylococcus aureus; assay: Antibacterial activity against Staphylococcus aureus ATTC 25923 after 16 to 18 hrs by serial plate dilution method; type: functional; outline: as §1
[7] = test system: Staphylococcus aureus; assay: Antibacterial activity against Staphylococcus aureus ATTC 25923 at 12 ug/ml after 3 to 4 days; type: functional; details: read-out: IZ; outline: as §2
[8] = test system: Talaromyces marneffei; assay: Antifungal activity against Penicillium marneffei by serial plate dilution method; type: functional
Outline: (§3)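 Agar of peptone 1 g, D-glucose 4 g and agar 2 g per 100 mL water, pH 5.7, was lawned with a fungal spore suspension in normal saline. The excess was decanted and plates were dried at 37 °C for 1 h. Wells were punched and compounds in DMSO were added, with a DMSO control. Plates were run in triplicate at 37 °C for 3–4 days, and the inhibition zone diameter was measured.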

[9] = test system: Talaromyces marneffei; assay: Antifungal activity against Penicillium marneffei at […] ug/ml after 3 to 4 days; type: functional; details: read-out: IZ
[10] = test system: Trichophyton mentagrophytes; assay: Antifungal activity against Trichophyton mentagrophytes by serial plate dilution method; type: functional
[11] = test system: Aspergillus flavus; assay: Antifungal activity against Aspergillus flavus NCIM 524 by serial plate dilution method; type: functional; outline: as §3
[12] = test system: Aspergillus fumigatus; assay: Antifungal activity against Aspergillus fumigatus NCIM 902 by serial plate dilution method; type: functional
[13] = test system: Aspergillus fumigatus; assay: Antifungal activity against Aspergillus fumigatus NCIM 902 at […] ug/ml after 3 to 4 days; type: functional; details: read-out: IZ
[14] = test system: Rattus norvegicus; assay: Antiinflammatory activity against carrageenan-induced paw oedema in albino rat at 50 mg/kg, po relative to control; type: functional
Outline: (§4)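 Albino rats of 180–250 g were fasted 18 h and placed in groups of six. Samples were suspended in 2% w/v acacia mucilage, and the vehicle group served as control. 30 min after dosing, carrageenan (1 mg mL⁻¹, 0.1 mL) was injected subcutaneously into the right hind paw. Paw volume was measured immediately and at 3 h, and % oedema inhibition was calculated versus vehicle controls.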

[15] = test system: Pseudomonas aeruginosa; assay: Antibacterial activity against Pseudomonas aeruginosa ATTC 27853 at 25 ug/ml after 3 to 4 days; type: functional; details: ATCC27853, read-out: IZ; outline: as §2
[16] = test system: Trichophyton mentagrophytes; assay: Antifungal activity against Trichophyton mentagrophytes at 25 ug/ml after 3 to 4 days; type: functional; details: read-out: IZ; outline: as §3
[17] = test system: Aspergillus flavus; assay: Antifungal activity against Aspergillus flavus NCIM 524 at 25 ug/ml after 3 to 4 days; type: functional; details: read-out: IZ; outline: as §3
[18] = test system: Escherichia coli; assay: microbe, parasite or virus in culture; type: functional; details: ATCC25922, read-out: IZ
[19] = test system: Klebsiella pneumoniae; assay: microbe, parasite or virus in culture; type: functional; details: read-out: IZ
[20] = test system: Pseudomonas aeruginosa; assay: microbe, parasite or virus in culture; type: functional; details: ATCC27853, read-out: IZ
[21] = test system: Staphylococcus aureus; assay: Antibacterial activity against Staphylococcus aureus ATTC 25923 at […] ug/ml after 3 to 4 days; type: functional; details: read-out: IZ
[22] = test system: Trichophyton mentagrophytes; assay: Antifungal activity against Trichophyton mentagrophytes at […] ug/ml after 3 to 4 days; type: functional; details: read-out: IZ
[23] = test system: Aspergillus flavus; assay: Antifungal activity against Aspergillus flavus NCIM 524 at […] ug/ml after 3 to 4 days; type: functional; details: read-out: IZ
[24] = test system: Aspergillus fumigatus; assay: Antifungal activity against Aspergillus fumigatus NCIM 902 at 6.5 ug/ml after 3 to 4 days; type: functional; details: read-out: IZ; outline: as §3
[25] = test system: Klebsiella pneumoniae; assay: Antibacterial activity against Klebsiella pneumoniae at 12 ug/ml after 3 to 4 days; type: functional; details: read-out: IZ; outline: as §2
[26] = test system: Talaromyces marneffei; assay: Antifungal activity against Penicillium marneffei at 12 ug/ml after 3 to 4 days; type: functional; details: read-out: IZ; outline: as §3
[27] = test system: Aspergillus fumigatus; assay: Antifungal activity against Aspergillus fumigatus NCIM 902 at 12 ug/ml after 3 to 4 days; type: functional; details: read-out: IZ; outline: as §3
[28] = test system: Trichophyton mentagrophytes; assay: Antifungal activity against Trichophyton mentagrophytes at 3.125 ug/ml after 3 to 4 days; type: functional; details: read-out: IZ; outline: as §3
[29] = test system: Aspergillus flavus; assay: Antifungal activity against Aspergillus flavus NCIM 524 at 3.125 ug/ml after 3 to 4 days; type: functional; details: read-out: IZ; outline: as §3
[30] = test system: Staphylococcus aureus; assay: microbe, parasite or virus in culture; details: read-out: IZ
[31] = test system: Rattus norvegicus; assay: Antiinflammatory activity against carrageenan-induced paw oedema in albino rat at 1.5 mg/kg, po, relative to control; type: functional; outline: as §4

Row | Compound | MIC [1] [µg/mL] | MIC [3] [µg/mL] | MIC [5] [µg/mL] | MIC [6] [µg/mL] | zone of inhibition at 12 µg/mL [7] [mm] | MIC [8] [µg/mL] | zone of inhibition at 6.25 µg/mL [9] [mm] | MIC [10] [µg/mL] | MIC [11] [µg/mL] | MIC [12] [µg/mL] | zone of inhibition at 6.25 µg/mL [13] [mm] | inhibition in vivo at 50 mg/kg [14] [%] | zone of inhibition at 6.25 µg/mL [18] [mm] | zone of inhibition at 6.25 µg/mL [19] [mm] | zone of inhibition at 6.25 µg/mL [20] [mm] | zone of inhibition at 6.25 µg/mL [22] [mm] | zone of inhibition at 6.25 µg/mL [23] [mm] | also measured
1 | Clc1cc(Cl)c(Cl)c(-c2nnc3sc(-c4cccc5cnccc45)nn23)c1 | 12 (≈ 27.7 µM) | 25 (≈ 57.8 µM) | 25 (≈ 57.8 µM) | 12 (≈ 27.7 µM) | 11 | 6.25 (≈ 14.4 µM) | 16 | 25 (≈ 57.8 µM) | 25 (≈ 57.8 µM) | 6.25 (≈ 14.4 µM) | 16 | 22.6 |  |  |  |  |  | zone of inhibition at 12 µg/mL [2]: 11 mm; zone of inhibition at 25 µg/mL [4]: < 10 mm; zone of inhibition at 25 µg/mL [15]: < 10 mm; zone of inhibition at 25 µg/mL [16]: < 10 mm; zone of inhibition at 25 µg/mL [17]: < 10 mm
2 | COc1ccc(-c2nn3c(-c4cc(Cl)cc(Cl)c4Cl)nnc3s2)cc1 | 6.25 (≈ 15.2 µM) | 6.25 (≈ 15.2 µM) | 6.25 (≈ 15.2 µM) | 6.25 (≈ 15.2 µM) |  | 6.25 (≈ 15.2 µM) | 16 | 6.25 (≈ 15.2 µM) | 6.25 (≈ 15.2 µM) | 6.5 (≈ 15.8 µM) |  | 25.8 | 16 | 16 | 16 | 16 | 16 | zone of inhibition at 6.25 µg/mL [21]: 16 mm; zone of inhibition at 6.5 µg/mL [24]: 16 mm
3 | Cc1cc(C)cc(-c2nn3c(-c4cc(Cl)cc(Cl)c4Cl)nnc3s2)c1 | 6.25 (≈ 15.3 µM) | 12 (≈ 29.3 µM) | 6.25 (≈ 15.3 µM) | 12 (≈ 29.3 µM) | 11 | 12 (≈ 29.3 µM) |  | 6.25 (≈ 15.3 µM) | 6.25 (≈ 15.3 µM) | 12 (≈ 29.3 µM) |  |  | 16 |  | 16 | 16 | 16 | zone of inhibition at 12 µg/mL [25]: 11 mm; zone of inhibition at 12 µg/mL [26]: 11 mm; zone of inhibition at 12 µg/mL [27]: 11 mm
4 | Cc1cc(C2CCCCC2)n(O)c(=O)c1.NCCO [CICLOPIROX OLAMINE] |  |  |  |  |  | 6.25 | 16 | 3.12 | 3.12 | 6.25 | 16 |  |  |  |  |  |  | zone of inhibition at 3.125 µg/mL [28]: 27 mm; zone of inhibition at 3.125 µg/mL [29]: 25 mm
5 | O=C(O)c1cn(C2CC2)c2cc(N3CCNCC3)c(F)cc2c1=O [CIPROFLOXACIN] |  | 6.25 (≈ 18.9 µM) |  | 1.56 (≈ 4.71 µM) |  |  |  |  |  |  |  |  | 16 | 16 | 16 |  |  | zone of inhibition at 1.56 µg/mL [30]: 22 mm
6 | COc1ccc2c(c1)c(CC(=O)O)c(C)n2C(=O)c1ccc(Cl)cc1 [INDOMETHACIN] |  |  |  |  |  |  |  |  |  |  |  |  |  |  |  |  |  | inhibition in vivo at 1.5 mg/kg [31]: 59.7%
